Screens (PubChem)
Rows were chosen to be rich in hits. Some 0.84% of all compounds tested hit in one or more screens of this group.
DDE Tn6 FP inh – inhibitors of Tn6 peptide binding to fibrin DD(E), primary screen, biochemical, fluorescence polarization, human fibrin, Tn6 probe; Fibrinogen beta chain (Homo sapiens), P02675; Fibrin DD(E) TRITC-Tn6 fluorescence polarization displacement; inhibition, % at 8.3 µM; actives 0.21% (n = 370,000); AID 720509, 2013;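 active means inhibition above a per-campaign cutoff: mean of compounds within control limits plus 3 SD, cut at about 15% in these data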
Target sequence (P02675 whole entry, looked up): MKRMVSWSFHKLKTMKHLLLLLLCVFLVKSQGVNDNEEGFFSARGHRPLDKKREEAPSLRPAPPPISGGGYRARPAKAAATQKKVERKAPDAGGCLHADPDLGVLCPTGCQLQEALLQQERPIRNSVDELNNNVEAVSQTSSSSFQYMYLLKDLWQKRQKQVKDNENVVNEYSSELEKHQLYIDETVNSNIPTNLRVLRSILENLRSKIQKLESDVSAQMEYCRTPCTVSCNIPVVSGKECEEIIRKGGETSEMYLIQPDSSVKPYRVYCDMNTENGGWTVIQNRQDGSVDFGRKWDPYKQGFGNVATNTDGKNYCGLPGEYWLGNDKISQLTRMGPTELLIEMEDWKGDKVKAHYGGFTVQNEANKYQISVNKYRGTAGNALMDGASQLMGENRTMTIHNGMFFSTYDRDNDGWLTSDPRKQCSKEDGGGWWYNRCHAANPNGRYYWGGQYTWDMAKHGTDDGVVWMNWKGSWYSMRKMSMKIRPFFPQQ
SKN-1 block – suppressors of acrylamide-induced Pgst-4::GFP reporter in worms, primary screen, SKN-1 inhibitor project, whole organism, uHTS, GFP/RFP fluorescence ratio, strain VP596 | C. elegans VP596 Pgst-4::GFP/RFP ratio, 24 h | inhibition, % at 21.8 µM | actives 0.49% (n = 360,000);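 active means interference check ratio from 0.5 to 1.5 plus GFP to RFP signal ratio inhibition reaching or exceeding a fixed threshold, cut at about 30% in these data, passing the limit was not always enough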
DDE Tn7 FP inh – inhibitors of Tn7 peptide binding to fibrin DD(E), primary screen, biochemical, fluorescence polarization, human fibrin, Tn7 probe; Fibrinogen beta chain (Homo sapiens), P02675; FP displacement of FITC-Tn7 peptide from fibrin DD(E); 0% = median of compound wells per plate; inhibition, % at 8.3 µM; actives 0.13% (n = 370,000);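 active means inhibition above the mean of compounds falling within the control limits plus 3 SD of them, cut at about 14% in these data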
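Test system: human clot-derived fibrin DD(E) complex / Quantity: 2 µM final DD(E) protein / Incubation: 10 min plus 3 h, room temperature / Measured by: fluorescence polarization / Benchmarks: high control of 10 µM Aha-Tn7 peptide / Replicates: singlicate testing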
MT1-MMP act inh – blockers of MT1-MMP proenzyme processing, primary screen, HT1080 RFP-PRO-GFP cells, GFP/RFP fluorescence; GFP/RFP ratio change, % at 20 µM; actives 0.061% (n = 360,000); GFP/RFP ratio fluorescence, overnight; percent of plate control window, DMSO zero;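 active means GFP/RFP ratio change of at least 30% with cell ATP level not reduced by more than half and red fluorescence within 50% of control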
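Compound: 20 µM single dose, 1% DMSO / System: HT1080 RFP-PRO-GFP cells / Controls: DMSO and RFP-L50D-GFP cell wells / Read-out basis: GFP/RFP fluorescence ratio / Schedule: overnight compound exposure at 37 °C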
DDE Tn6 FP ctr – counter-screen hit for Tn6 peptide-fibrin DD(E) binding disruption; actives 2% (n = 680); AID 720621; inhibition, % at 8.3 µM; shares compounds with DDE Tn6 FP inh; TRITC-Tn6 fluorescence polarization displacement; 0% = median of compound wells, not DMSO;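 active means inhibition above the mean of test compounds lying between the control limits plus 3 SD of those, cut at about 14% in these data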
DDE Tn6 confirm – inhibitors of Tn6 peptide binding to fibrin DD(E), confirmation, biochemical, fluorescence polarization, human fibrin, Tn6 probe. shares compounds with DDE Tn6 FP inh. FP displacement of TRITC-Tn6 peptide from DD(E); 0% = per-plate median of test wells. inhibition, % at 8.3 µM. actives 10% (n = 680);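 active means inhibition above the mean of compounds lying within the control limits plus 3 SD, cut at about 16% in these data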
Hits are given with their value; – = inactive; · = no result shown; ! = not active in a repeat.

SMILES	DDE Tn6 FP inh	SKN-1 block	DDE Tn7 FP inh	MT1-MMP act inh	DDE Tn6 FP ctr	DDE Tn6 confirm
CCOC(=O)c1cc2c(=Cc3ccc(N(C)C)cc3)c3ccccc3n2[n+]1C	22	–	–	–	–	–
CCCCC(=Nc1ccc(N)cc1)C1=C(O)C(C(=O)OC)C(C)(C)CC1=O (stereo not given)	121	–	–	–	–	–
Cc1ccc(C2CCC3(CCC(=O)N3CCO)CC2)cc1 (stereo not given)	20!	·	–	·	–	–
CCOC(=O)c1ccc(-c2ccc(/C=C(\C#N)C(=O)NCC3CCCO3)o2)cc1 (stereo not given)	18	–	–	–	–	–
O/N=C(\c1ccc(Cl)cc1)c1ncc(C(F)(F)F)cc1Cl	–	–	–	–	·	·
CC(C)CN1C(=O)[C@]2(CC(=O)N(C)C2c2ccccc2)c2cc(-n3cc(C4=CCCCC4)nn3)ccc21 (stereo not given in full)	15	·	–	·	–	–
COc1ccc(S[C@]2(C(=O)N(C)C)CC(=O)N(S(=O)(=O)c3ccc(F)cc3)[C@@H]2c2ccc(OC)cc2)cc1	–	·	–	·	·	·
COC(=O)[C@]12C[C@H](CC(=O)N3CCN(C(=O)C4CC4)CC3)C(=O)N(Cc3cccc4ccccc34)C1=C[C@H](C(C)C)O[C@@H]2C1CC1	–	·	–	·	·	·
